# Results as given in ChEMBL document CHEMBL2150970, “Synthesis, anticancer activities and molecular modeling studies of novel indole retinoid derivatives” (Eur J Med Chem, 2012).
# Active and inactive are the calls of the source. The calls are words filed in the database; no cut-off is given here.
# Legend:
# Huh-7 = assay: Cytotoxicity against human HuH7 cells after 3 days by SRB assay; type: functional, cell-based
# How it was run: (§1)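 Human cancer cells grown in DMEM with 10% FCS and penicillin/streptomycin (CAMA-1 medium also had 1% sodium pyruvate), at 37 °C, 5% CO2. Seeded at 10⁴ cells/well, dosed 24 h later, and exposed 3 days. Fixed with ice-cold 10% TCA for 60 min, stained 10 min with 0.4% SRB at room temperature, washed with 1% acetic acid, dye dissolved in 10 mM Tris base, A515 read. Triplicate runs with matched DMSO controls; IC50 determined.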
# T47D [1] = assay: Cytotoxicity against human T47D cells after 3 days by SRB assay; type: functional, cell-based; how it was run: as §1
# HCT-116 = assay: Cytotoxicity against human HCT116 cells after 3 days by SRB assay; type: functional, cell-based; how it was run: as §1
# MDA-MB-157 [2] = assay: Cytotoxicity against human MDA-MB-157 cells after 3 days by SRB assay; type: functional, cell-based; settings: MDA-MB-157, 72 h
# How it was run: (§2)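 Cells at 10⁴/well were treated 24 h after seeding and exposed for three days. They were then fixed in ice-cold 10% TCA for 60 min at 4 °C, stained with 0.4% SRB for 10 min at room temperature, washed with 1% acetic acid and solubilised in 10 mM Tris base. Absorbance was read at 515 nm. IC₅₀ was determined in triplicate with DMSO vehicle controls.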
# BT-474 = assay: Cytotoxicity against human BT474 cells after 3 days by SRB assay; type: functional, cell-based; settings: BT-474, 72 h; how it was run: as §2
# MCF-12A [3] = assay: Cytotoxicity against human MCF12A cells after 3 days by SRB assay; type: cell-based; settings: 72 h; how it was run: as §2
# MDA-MB-453 [4] = assay: Cytotoxicity against human MDA-MB-453 cells after 3 days by SRB assay; type: functional, cell-based; settings: MDA-MB-453, 72 h; how it was run: as §2
# MDA-MB-231 [5] = assay: Cytotoxicity against human MDA-MB-231 cells after 3 days by SRB assay; type: functional, cell-based; settings: MDA-MB-231, 72 h; how it was run: as §2
# SK-BR-3 = assay: Cytotoxicity against human SKBR3 cells after 3 days by SRB assay; type: functional, cell-based; settings: SK-BR-3, 72 h; how it was run: as §2
# MDA-MB-361 [6] = assay: Cytotoxicity against human MDA-MB-361 cells after 3 days by SRB assay; type: functional, cell-based; settings: MDA-MB-361, 72 h; how it was run: as §2
# ZR-75-1 = assay: Cytotoxicity against human ZR-75-1 cells after 3 days by SRB assay; type: functional, cell-based; settings: ZR-75-1, 72 h; how it was run: as §2
# MCF7 [7] = assay: Cytotoxicity against human MCF7 cells after 3 days by SRB assay; type: functional, cell-based; settings: MCF7, 72 h; how it was run: as §2
# BT-20 = assay: Cytotoxicity against human BT20 cells after 3 days by SRB assay; type: functional, cell-based; settings: BT-20, 72 h; how it was run: as §2
# MDA-MB-231 [8] = assay: Induction of apoptosis in ER-negative human MDA-MB-231 cells assessed as apoptotic cells at 1.8 uM measured on day 4 by Annexin-V-FITC/propidium iodide staining based FACS flow cytometry; type: functional
# How it was run: (§3)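 Cells seeded at 5×10⁵ per plate (37 °C, 5% CO2) and treated the following day at two concentrations. On days 2 and 4 after treatment, 1×10⁶ cells were stained with a FITC Annexin V/propidium iodide kit, kept on ice in the dark, and analysed at once on a FACSCalibur. Mean percentage of Annexin V+/PI+ cells is reported. Controls: matched DMSO, plus camptothecin and 1% v/v H2O2 as positive controls.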
# MDA-MB-231 [9] = assay: Induction of apoptosis in ER-negative human MDA-MB-231 cells assessed as apoptotic cells at 3.6 uM measured on day 2 by Annexin-V-FITC/propidium iodide staining based FACS flow cytometry; type: functional; how it was run: as §3
# MCF7 [10] = assay: Ratio of IC50 for human MCF12A cells to IC50 for human MCF7 cells
# How it was run: (§4)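 Each IC50 came from the SRB assay after 3 days' exposure: 10⁴ cells/well, TCA fixation, 0.4% SRB, Tris solubilization, A515, triplicates, DMSO control. Ratio is immortalized normal breast MCF-12A IC50 over the breast cancer line's IC50. Media carried 10% FCS plus antibiotics: DMEM for most lines, DMEM with sodium pyruvate for CAMA-1/MDA-MB-157, glucose-rich RPMI for ZR-75-1, McCoy for SK-BR-3.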
# MDA-MB-453 [11] = assay: Ratio of IC50 for human MCF12A cells to IC50 for human MDA-MB-453 cells; how it was run: as §4
# MCF-12A [12] = assay: Ratio of IC50 for human MCF12A cells to IC50 for human CAMA1 cells; how it was run: as §4
# MDA-MB-157 [13] = assay: Ratio of IC50 for human MCF12A cells to IC50 for human MDA-MB-157 cells; how it was run: as §4
# CAMA-1 = assay: Cytotoxicity against human CAMA1 cells after 3 days by SRB assay; type: functional, cell-based; settings: CAMA-1, 72 h; how it was run: as §1
# MDA-MB-231 [14] = assay: Induction of apoptosis in ER-negative human MDA-MB-231 cells assessed as apoptotic cells at 1.83 uM after 3 days by Hoechst staining based fluorescent microscopy; type: functional, cell-based
# T47D [15] = assay: Induction of apoptosis in ER-positive human T47D cells assessed as apoptotic cells at IC50 concentration after 3 days by Hoechst staining based fluorescent microscopy; type: functional, cell-based
# MCF-12A [16] = assay: Ratio of IC50 for human MCF12A cells to IC50 for human BT20 cells; how it was run: as §4
# T47D [17] = assay: Ratio of IC50 for human MCF12A cells to IC50 for human T47D cells; how it was run: as §4
# MDA-MB-231 [18] = assay: Induction of apoptosis in ER-negative human MDA-MB-231 cells assessed as apoptotic cells at 1.8 uM measured on day 2 by Annexin-V-FITC/propidium iodide staining based FACS flow cytometry; type: functional; how it was run: as §3
# MDA-MB-361 [19] = assay: Ratio of IC50 for human MCF12A cells to IC50 for human MDA-MB-361 cells; how it was run: as §4
# MDA-MB-231 [20] = assay: Induction of apoptosis in ER-negative human MDA-MB-231 cells assessed as apoptotic cells at 3.6 uM measured on day 4 by Annexin-V-FITC/propidium iodide staining based FACS flow cytometry; type: functional; how it was run: as §3
# [21] = Homo sapiens, Huh-7, 72 h, read-out: IC50
# [22] = Homo sapiens, T47D, 72 h, read-out: IC50
# [23] = Homo sapiens, HCT-116, 72 h, read-out: IC50
SMILES,IC50 (Huh-7; [21]),IC50 (T47D [1]; [22]),IC50 (HCT-116; [23]),IC50 (MDA-MB-157 [2]),IC50 (BT-474),IC50 (MCF-12A [3]),IC50 (MDA-MB-453 [4]),IC50 (MDA-MB-231 [5]),IC50 (SK-BR-3),IC50 (MDA-MB-361 [6]),IC50 (ZR-75-1),IC50 (MCF7 [7]),IC50 (BT-20),other results
COc1ccc2[nH]cc(/C=C/C(=O)c3ccc4c(c3)C(C)(C)CCC4(C)C)c2c1,15500 nM,11400 nM,13900 nM,–,–,–,–,–,–,–,–,–,–,–
CC1(C)CCC(C)(C)c2cc(C(=O)/C=C/c3c[nH]c4ccc(Cl)cc34)ccc21,15400 nM,13100 nM,10700 nM,–,–,–,–,–,–,–,–,–,–,–
CC[C@@]1(O)C(=O)OCc2c1cc1n(c2=O)Cc2cc3ccccc3nc2-1 [CAMPTOTHECIN],60 nM,< 10 nM,< 10 nM,20 nM,12800 nM,< 10 nM,< 10 nM,< 10 nM,< 10 nM,170 nM,< 10 nM,< 10 nM,< 10 nM,–
CC1(C)CCC(C)(C)c2cc(C(=O)/C=C/c3c[nH]c4ccc(C(=O)O)cc34)ccc21,–,–,–,–,–,–,–,–,–,–,–,–,–,IC50 (Huh-7; huh-7): Not Active; IC50 (T47D [1]; t47d): Not Active; IC50 (HCT-116; hct-116): Not Active
CC1(C)CCC(C)(C)c2cc(C(=O)/C=C/c3c[nH]c4ccccc34)ccc21,< 10 nM,100 nM,20 nM,1460 nM,1910 nM,3920 nM,< 10 nM,1830 nM,1290 nM,60 nM,3880 nM,1710 nM,1310 nM,Activity (MDA-MB-231 [8]): 10.53%; Activity (MDA-MB-231 [9]): 6.83%; Ratio IC50 (MCF7 [10]): 2.29; Ratio IC50 (MDA-MB-453 [11]): > 392; Ratio IC50 (MCF-12A [12]): > 392; Ratio IC50 (MDA-MB-157 [13]): 2.68; IC50 (CAMA-1): < 10 nM; Activity (MDA-MB-231 [14]): Active; Activity (T47D [15]): Active; Ratio IC50 (MCF-12A [16]): 2.99; Ratio IC50 (T47D [17]): 3.38; Activity (MDA-MB-231 [18]): 7.1%; Ratio IC50 (MDA-MB-361 [19]): 65.3; Activity (MDA-MB-231 [20]): 15.62%
CC1(C)CCC(C)(C)c2cc(C(=O)/C=C/c3c[nH]c4ccc(Br)cc34)ccc21,14000 nM,11500 nM,10800 nM,–,–,–,–,–,–,–,–,–,–,–
